Reference: paper PMC3384716 (Steroids, 2012)

Key:
[1] = target: T1, purified full length recombinant human PR-B (Homo sapiens, UniProt P06401); test: Competitive radiometric receptor binding assay
T1 sequence (P06401 1-933): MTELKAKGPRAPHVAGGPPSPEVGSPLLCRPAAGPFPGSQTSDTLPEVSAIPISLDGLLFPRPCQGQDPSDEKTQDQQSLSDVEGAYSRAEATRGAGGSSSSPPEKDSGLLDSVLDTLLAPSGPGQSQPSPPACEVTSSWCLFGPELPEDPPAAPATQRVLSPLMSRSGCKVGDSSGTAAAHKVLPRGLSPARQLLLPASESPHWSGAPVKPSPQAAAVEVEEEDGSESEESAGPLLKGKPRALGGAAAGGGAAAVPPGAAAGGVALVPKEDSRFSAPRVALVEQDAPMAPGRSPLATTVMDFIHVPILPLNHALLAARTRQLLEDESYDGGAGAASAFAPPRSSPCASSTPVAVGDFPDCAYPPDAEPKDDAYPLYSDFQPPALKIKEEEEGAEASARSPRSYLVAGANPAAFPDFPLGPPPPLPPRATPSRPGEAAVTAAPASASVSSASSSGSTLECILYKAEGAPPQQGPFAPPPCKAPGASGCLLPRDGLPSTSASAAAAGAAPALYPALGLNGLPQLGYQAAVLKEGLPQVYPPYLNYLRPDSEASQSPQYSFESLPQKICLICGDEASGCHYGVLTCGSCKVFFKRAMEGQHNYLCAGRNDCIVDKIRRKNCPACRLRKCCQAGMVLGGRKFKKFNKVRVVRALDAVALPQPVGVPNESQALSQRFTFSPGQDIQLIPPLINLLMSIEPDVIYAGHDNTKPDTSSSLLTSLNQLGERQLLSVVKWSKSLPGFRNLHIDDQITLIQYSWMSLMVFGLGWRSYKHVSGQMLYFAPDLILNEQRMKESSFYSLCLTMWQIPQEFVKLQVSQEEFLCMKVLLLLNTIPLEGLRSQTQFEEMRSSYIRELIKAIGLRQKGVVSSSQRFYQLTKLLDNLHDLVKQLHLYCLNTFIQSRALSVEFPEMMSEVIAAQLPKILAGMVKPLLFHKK

[2] = system: alkaline phosphatase mRNA; test: qRT-PCR of progesterone-induced alkaline phosphatase mRNA; type: cell-based, human; conditions: 10 nM P, 24 h
[3] = target: purified luciferase protein (Photinus pyralis, UniProt P08659); test: Enzyme inhibition assay with purified luciferase protein; type: biochemical; conditions: 0.05 ng pure luciferase protein, 10 μM compound
Outline: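 Purified firefly luciferase was used at a final 0.01 ng/μl in OneGlo buffer, with test compound diluted to 10 μM in buffer. After adding BrightGlo luciferase reagent, samples were held 5 min and luminescence measured.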

ER = target: T2, ER (Homo sapiens, UniProt P03372); test: ER reporter gene assay; type: cell-based; conditions: 10 μM compound, 5 nM estradiol, 24 h; % of maximal luciferase activity (100%)
T2 sequence (P03372 1-595): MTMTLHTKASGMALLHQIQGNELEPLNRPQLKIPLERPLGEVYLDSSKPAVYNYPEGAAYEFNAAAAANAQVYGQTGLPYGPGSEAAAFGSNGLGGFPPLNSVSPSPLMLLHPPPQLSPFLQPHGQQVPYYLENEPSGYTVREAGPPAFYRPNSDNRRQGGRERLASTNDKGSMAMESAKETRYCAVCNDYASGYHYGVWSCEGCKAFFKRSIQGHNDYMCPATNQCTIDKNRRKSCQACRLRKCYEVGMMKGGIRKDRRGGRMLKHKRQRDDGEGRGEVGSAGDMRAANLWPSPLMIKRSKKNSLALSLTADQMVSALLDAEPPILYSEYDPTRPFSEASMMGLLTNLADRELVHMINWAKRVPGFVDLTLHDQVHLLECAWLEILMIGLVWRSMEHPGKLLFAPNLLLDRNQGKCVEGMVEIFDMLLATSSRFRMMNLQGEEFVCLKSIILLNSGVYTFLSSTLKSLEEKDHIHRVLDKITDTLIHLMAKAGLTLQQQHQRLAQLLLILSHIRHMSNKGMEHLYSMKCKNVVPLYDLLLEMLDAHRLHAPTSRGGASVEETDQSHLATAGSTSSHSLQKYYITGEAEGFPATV

pS2 mRNA = test: qRT-PCR of 17β-estradiol-induced pS2 mRNA; type: cell-based; conditions: 2 hours; compound 51 at 5 μM
PR = target: T3, PR (Homo sapiens, UniProt P06401); test: PR reporter gene assay; type: cell-based
T3 sequence (P06401 165-933 limits assumed): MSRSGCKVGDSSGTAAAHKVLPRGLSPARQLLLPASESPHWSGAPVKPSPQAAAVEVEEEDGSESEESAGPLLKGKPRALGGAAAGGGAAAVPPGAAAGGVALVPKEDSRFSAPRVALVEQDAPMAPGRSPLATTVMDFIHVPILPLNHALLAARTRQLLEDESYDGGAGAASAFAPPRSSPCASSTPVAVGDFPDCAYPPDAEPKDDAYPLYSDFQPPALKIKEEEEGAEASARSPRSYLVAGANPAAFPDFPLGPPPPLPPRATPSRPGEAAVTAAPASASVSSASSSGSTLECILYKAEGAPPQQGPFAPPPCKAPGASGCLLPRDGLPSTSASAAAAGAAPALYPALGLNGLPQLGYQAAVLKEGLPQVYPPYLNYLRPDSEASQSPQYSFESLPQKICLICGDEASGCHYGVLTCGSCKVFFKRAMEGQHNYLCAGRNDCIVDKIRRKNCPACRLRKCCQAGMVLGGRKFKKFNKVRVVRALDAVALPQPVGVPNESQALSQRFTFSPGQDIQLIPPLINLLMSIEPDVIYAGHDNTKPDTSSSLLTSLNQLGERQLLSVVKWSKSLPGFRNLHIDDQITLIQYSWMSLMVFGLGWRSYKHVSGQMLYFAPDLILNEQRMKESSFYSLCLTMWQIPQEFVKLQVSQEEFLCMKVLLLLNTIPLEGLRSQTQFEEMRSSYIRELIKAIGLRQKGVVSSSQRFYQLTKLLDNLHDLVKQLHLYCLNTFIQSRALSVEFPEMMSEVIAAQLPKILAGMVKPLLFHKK

[4] = target: T4, alkaline phosphatase (AlkP) (Homo sapiens, UniProt P05186); test: Direct alkaline phosphatase inhibition in cell lysates; type: biochemical; conditions: lysates of progesterone-treated cells, 10 μM compound, 15 minutes
T4 sequence (P05186 18-524): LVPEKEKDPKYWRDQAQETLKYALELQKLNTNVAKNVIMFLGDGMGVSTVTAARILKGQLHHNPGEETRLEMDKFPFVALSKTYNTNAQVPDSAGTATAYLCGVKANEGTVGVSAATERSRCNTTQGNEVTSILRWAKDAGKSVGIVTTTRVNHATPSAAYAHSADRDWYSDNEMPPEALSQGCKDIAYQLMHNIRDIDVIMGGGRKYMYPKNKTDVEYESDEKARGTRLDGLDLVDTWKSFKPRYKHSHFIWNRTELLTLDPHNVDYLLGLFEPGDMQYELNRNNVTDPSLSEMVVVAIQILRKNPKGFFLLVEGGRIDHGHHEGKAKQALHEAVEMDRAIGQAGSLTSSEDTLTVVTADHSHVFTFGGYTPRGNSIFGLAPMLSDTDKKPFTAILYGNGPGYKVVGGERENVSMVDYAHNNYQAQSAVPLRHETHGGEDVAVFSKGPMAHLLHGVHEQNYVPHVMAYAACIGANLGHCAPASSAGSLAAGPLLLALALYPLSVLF
Outline: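 Lysates of cells given 2.5 nM progesterone to induce AlkP were aliquoted and exposed to 10 μM test compound for 15 min. Then added: buffer of 100 mM diethanolamine pH 9.5, 1 mM MgCl2, 0.4 mM CSPD chemiluminescent substrate and 1X Emerald II enhancer. After 1 h at room temperature, luminescence was read.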

[5] = system: endogenous PR-regulated alkaline phosphatase activity in T47D breast cancer cells; test: Progesterone-induced alkaline phosphatase assay in T47D cells; type: cell-based, human; conditions: by 5 μM
Outline: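 T47D cells were moved to phenol red-free medium with 10% charcoal-dextran FBS four days ahead. Cells were seeded overnight, then treated 24 h with 2.5 nM progesterone ± test compound in DMSO. Supernatant assayed with CSPD/diethanolamine pH 9.5 buffer, 1 h at RT, luminescence (542 nm). Untreated-compound activity = 100%; ≥3 experiments, mean ± SEM.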

Sequence of purified luciferase protein (P08659 whole entry): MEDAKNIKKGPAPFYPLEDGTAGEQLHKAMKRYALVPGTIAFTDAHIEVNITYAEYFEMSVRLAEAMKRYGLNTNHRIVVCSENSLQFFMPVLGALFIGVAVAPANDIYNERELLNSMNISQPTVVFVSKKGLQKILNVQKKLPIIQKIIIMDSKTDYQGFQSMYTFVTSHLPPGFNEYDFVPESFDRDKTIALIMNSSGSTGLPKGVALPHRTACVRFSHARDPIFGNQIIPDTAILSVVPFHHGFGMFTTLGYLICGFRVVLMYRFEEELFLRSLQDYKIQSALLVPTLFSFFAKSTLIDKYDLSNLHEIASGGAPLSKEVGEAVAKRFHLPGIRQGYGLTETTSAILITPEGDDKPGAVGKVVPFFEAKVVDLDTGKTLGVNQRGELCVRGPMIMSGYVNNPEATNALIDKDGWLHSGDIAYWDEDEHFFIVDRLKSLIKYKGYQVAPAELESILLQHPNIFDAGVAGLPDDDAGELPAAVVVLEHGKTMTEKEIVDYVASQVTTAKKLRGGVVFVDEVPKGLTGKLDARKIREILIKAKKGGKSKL

For `CCC(CC)CSc1nc2c([nH]1)c(=S)n(C)c(=O)n2C` [Compound 51, 6-thio-8-(2-ethylbutyl)thiotheophylline], the “fold weaker binding to PR than R5020” value ([1]; 10 nM tritiated R5020, 10 nM PR-B, 18-24 h at 0°C) was 4,700 fold, the “ability to compete with radio-labeled R5020 for binding to PR” value ([1]; at functionally significant concentrations) was “little or no ability to compete” and the “inhibition of progesterone induction of AlkP mRNA” value ([2]; 5 μM compound) was 74%. For the same compound, the “inhibition of progesterone induction of AlkP mRNA (in words)” value ([2]; 10 μM compound) was “completely blocked”, the “direct inhibition of luciferase enzymatic activity” value [3] was “did not inhibit” and the “Reporter Assay (% Activity) ER” value (ER) was 54%. For the same compound, the “effect on 17β-estradiol induction of pS2 mRNA” value (pS2 mRNA) was “no effect”, the agonist activity (PR; concentrations of 30 μM and higher) was “no observed agonist activity” and the “fold more potent inhibitor of PR than GR” value (PR; same T47D cells, same MMTV-luciferase reporter) was 6.1 fold. The “direct inhibition of alkaline phosphatase activity in lysates” value [4] was “failed to significantly inhibit activity” and the “inhibition of progesterone-induced AlkP activity at 5 μM” value [5] was “complete inhibition”.
